In the EternaBench riboswitch data:

Tested on: MS2 coat protein
Experiment: apparent Kd, MS2 coat protein; higher = weaker binding; RNA-MaP array; FMN 200 µM where present
Outline: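 Designs were transcribed by stalled E. coli RNA polymerase on Illumina sequencing-chip clusters. They were titrated with SNAP-549-labelled MS2 coat protein from 0.7 or 1.5 nM, doubling to 3 µM, in 100 mM Tris-HCl pH 7.5, 80 mM KCl, 4 mM MgCl2, BSA, DTT, yeast tRNA and Tween-20, without and then with constant ligand. The apparent Kd is the median of filtered per-cluster fits after normalisation of green signal to red-channel RNA signal and control-cluster median Fmax.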

[1] = designed as: ON switch for flavin mononucleotide, no ligand
[2] = ligand present: flavin mononucleotide, designed as: ON switch for flavin mononucleotide
[3] = designed as: OFF switch for flavin mononucleotide, no ligand
[4] = ligand present: flavin mononucleotide, designed as: OFF switch for flavin mononucleotide

Sequence	apparent Kd [1] [nM]	apparent Kd [2] [nM]	apparent Kd [3] [nM]	apparent Kd [4] [nM]
CAGCGCUGUCGAGAGGAUAUGCGGUGAUGGACAUGAGGAUCACCCAUGUUAGCGACAGCAUUACGGUAGAAGGCUUCACAGCUGC	51.5	202		
CCUCCACAGGAGGAUAUCAUCAAACUAUUGUGAUGAGAAGGCCUGACAUGAGGAUCACCCAUGUUAUCGUGAUG			56	185
GGGUCAAUCUUUAGGUGGCGAGACUAGGAUAUGAGUGGUCCCACAUGAGGAUCACCCAUGUGUACUUAGAAGGAGUAGCGCCGU	160	184		
UGGUUUGGGCUAGAUGCACAGACAUGAGGAUCACCCAUGUCUGAGGAUAUGCGUCAACAUAGGCAGCAGAAGGCAGACACUCGC			15	22.2
CCUCUGUCCGAGGAUAUGAGGUUAACGUGACCGUCAGAAGGCGGAACAUGAGGAUCACCCAUGUUUUGCGCAUG			44.2	68
GCAGGUUUACGAGGAUAUGGGUGGUACGGACAUGAGGAUCACCCAUGUCUCCCAGAAGGCGUAGCCCAACAAAGAGAACAGGAG	160	22.5		
UCCUUGUCCUGAGGAUAUCCGCGGUUCCCAAAAGGAGAAGGCAGGACAUGAGGAUCACCCAUGUACCCAGAACACGUGCAGAGU			14.6	90.9
GGGUACAUCCGAGGAUAUCAUGUAAAUACAUGAGGAUCACCCAUGUCGAUGGAGACAUCGGAGAUUGAGAAGGCCGAUGUACCG	344	22.9		
UUAUUUUGUCAAGGAUAUGUAAUAUAGAUUAGAAAACAUGAGGAUCACCCAUGUAUAUGGUGGGAACAGAAGGUGAAUGGUUUA			196	161
CCGUAGCAAGGAUAUACAUGAGGAUCACCCAUGUGUGUCAGUGUGGGUAGACAUUAAUGUAGAAGGUGCGACUG			64.8	161
CAUUAUUAUCGAGGAUAUCCUAUUGAAAUUCUGGGAGAAGGCGGACUCAACAUGAGGAUCACCCAUGUGGGACGGAUGCUAGGA			18.5	15.4
UCCGAACAUGAGGAUCACCCAUGUCUAAUACGUCAAGGAUAUGGGCGCGGAGAACCGCAACCAGAAGGUGAGAAAU	507	89.4		
UCGUAUACACAAGGAUAUCGAUGGCUUGUAGAUCCUACAUGAGGAUCACCCAUGUUUUUAUAUUGUGAGAAGGUGUAGUGUCUU	1170	1910		
ACCUCACAUGAGGAUCACCCAUGUUAGGAUAUCUCGAUGCUCCACGGGCGGUAGCAUCAGAGAAGGAACGUGCU			23.9	21.5
GGGUAGAUCGGAGGAUAUCAUGUAAAUACAUGAGGAUCACCCAUGUCGAUGGAGACAUCGGAGAUUGAGAAGGCCGAUGUACCG	166	8.4		
AGUUGAAGGUAGAAGGGUGACAUGAGGAUCACCCAUGUGCGAGCAUCGGACGAAGAUGGCUCGCCACAGGAUAUACCUUCAAUU	41.2	44.4		
UUAAAUCAUGUAGGAUAUGCAUGGCGAAGCUACGCAGAAGGACAUGAGGAUCACCCAUGUUAUAGCUAGCCAGUUCGCUGGCAA			23.6	164
UUUGUUUUGCAAGGAUAUGUUUAAUUUUAGUUUCCUUACACAUGAGGAUCACCCAUGUUAUACUUACAGAAGGUGCGUAAUUUU			126	94
UGUUGUAUUACAGGAUAUCUAUGAUUUAUAUUUAGAGAAGGGUAUUCACAUGAGGAUCACCCAUGUAUAUACGAGGAAGUUGUG	48.7	55.9		
CCGGAAAUGCAGGAUAUCGUAUCGGAUACGAUACGAGAAGGGUAUACAUGAGGAUCACCCAUGUGUCCUACCGG			18.4	22.1
CUAUCGAGGUCACUCGUUAUCACACCAGAAGGGACGGAGGCACAUGAGGAUCACCCAUGUCCUAGUCAGGAUAUGGGUGAGUAG	25.6	5.16		
UGCUACGUUUCGUAGCAGCUAGGUGAGGAUAUUCAAUUUUUCACAUGAGGAUCACCCAUGUAUGUGAAGAAGGCGCCUAGAAAU	12.8	4.8		
UCUUAUUGCAAGGAUAUGCAAUUUAUUUUUUAUGCAGAAGGUGCAACAUGAGGAUCACCCAUGUUUCCGGGCAU			13.8	18.6
